Columns and labels:
γ-secretase [1] = test: GM1-bound Aβ in TBS-Tx extracts of 3 mo J20 tg mice after Compound E; assay type: in vivo, mouse
In short: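 3-month J20 transgenic mice were injected with test compound or vehicle, and brains were harvested 2.5 h or 5 h later. Brains were Dounce-homogenized in ice-cold TBS (20 mM Tris-HCl, 150 mM NaCl, pH 7.4) with protease inhibitors and spun 175,000 g for 30 min at 4 °C. The pellet was re-extracted the same way in TBS-1% Triton-X. Both extracts underwent R1282 IP, then WB: 3D6+6E10+266+2G3+21F12 for Aβ, CTβ for GM1. N=4 vehicle mice; mean ± SEM; 2-way ANOVA with Bonferroni post-test.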

γ-secretase [2] = conditions: ref Hong et al., 2011; cited from earlier work

In the case of `C[C@H](NC(=O)Cc1cc(F)cc(F)c1)C(=O)N[C@H]1N=C(c2ccccc2)c2ccccc2N(C)C1=O` [Compound E], the “Levels of GM1-bound Aβ in TBS-Tx” value (γ-secretase [1]; 3 mo J20 tg mice, brains harvested 2.5 h or 5 h after injection, N=3 and 4 mice) is given as “decreased”, the “Effect on total GM1 levels in the brain” value (γ-secretase [1]; data not shown) is given as “no effect” and the “t1/2 of decline in brain ISF Aβ” value (γ-secretase [2]) is given as ~ 2 h.
